In ChEMBL document CHEMBL3352278, “Design and discovery of 5-hydroxy-6-oxo-1,6-dihydropyrimidine-4-carboxamide inhibitors of HIV-1 integrase” (Bioorg Med Chem, 2014):

Tests used:
[1] = Retention time of the compound by HPLC; type: physicochemical
[2] = target: T1, Human immunodeficiency virus type 1 integrase (Human immunodeficiency virus 1, UniProt Q7ZJM1); test: Inhibition of HIV1 recombinant wild type integrase 3'-processing activity by gel-based assays
[3] = target: T1, Human immunodeficiency virus type 1 integrase; test: Inhibition of HIV1 recombinant wild type integrase strand transfer activity by gel-based assay
[4] = Therapeutic index, ratio of CC50 for human MT4 cells to EC50 for HIV1 3B infected in human MT4 cells; type: cell-based; conditions: HIV1 3B infected MT4 cells, read-out: Ratio CC50/EC50
Procedure, shortened: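 Computed as CC50/EC50, both from parallel MTT assays in MT-4 cells, with and without infection by 100–300 CCID50 HIV-1 IIIB, using 5-fold serial compound dilutions.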

[5] = Cytotoxicity against human MT4 cells assessed as cell viability by MTT assay; type: cell-based
Procedure, shortened: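 Uninfected MT-4 cells run in parallel with the antiviral assay, exposed to 5-fold serial dilutions of compound. Viability read by MTT; CC50 is the concentration reducing viability by 50%.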

[6] = system: Human immunodeficiency virus 1; test: Antiviral activity against wild-type HIV1 3B infected in human MT4 cells assessed as inhibition of viral cytopathic effect by MTT assay; type: functional, organism-based; conditions: Human immunodeficiency virus 1, 3B
Procedure, shortened: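 MT-4 cells infected with 100–300 CCID50 of titrated HIV-1 IIIB stock in the presence of 5-fold serial dilutions of compound (DMSO stocks, diluted in DMSO). Protection against virus-induced cytopathic effect read by MTT; EC50 taken as the concentration giving 50% protection.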

T1 sequence (Q7ZJM1 whole entry): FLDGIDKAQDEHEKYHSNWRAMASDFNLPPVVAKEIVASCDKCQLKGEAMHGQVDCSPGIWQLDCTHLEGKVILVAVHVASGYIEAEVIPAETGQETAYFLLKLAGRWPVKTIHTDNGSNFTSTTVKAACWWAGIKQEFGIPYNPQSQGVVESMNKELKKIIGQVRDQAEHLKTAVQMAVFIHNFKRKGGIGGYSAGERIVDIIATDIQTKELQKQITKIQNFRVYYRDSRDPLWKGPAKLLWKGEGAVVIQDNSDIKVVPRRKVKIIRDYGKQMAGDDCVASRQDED

Row | SMILES | Retention_time [1] [min] | IC50 [2] [µM] | IC50 [3] [nM] | selectivity ratio [4] | CC50 [5] [µM] | EC50 [6] [µM]
1 | O=C(NCc1ccc(F)cc1)c1nc(-c2ccccc2)[nH]c(=O)c1O | 2.378 | 17 | 1000 | – | – | –
2 | Cc1ccc(CNC(=O)c2nc(-c3ccc(F)cc3)[nH]c(=O)c2O)cc1C | 6.437 | 16 | 500 | 12 | 33.5 | 2.7
3 | O=C(NCc1ccc(F)cc1)c1nc(-c2ccc(Cl)cc2)[nH]c(=O)c1O | 2.306 | 5 | 2000 | – | – | –
4 | O=C(NCc1ccc(Cl)cc1)c1nc(-c2ccc(F)cc2)[nH]c(=O)c1O | 5.03 | 9 | 800 | 5 | 44 | 8.1
5 | O=C(NCc1cccc(Cl)c1F)c1nc(-c2ccc(F)cc2)[nH]c(=O)c1O | 2.309 | 13 | 1400 | 18 | 48 | 2.61
6 | O=C(NCc1ccc(F)cc1)c1nc(-c2cccc(F)c2)[nH]c(=O)c1O | 2.379 | 5 | 1000 | – | – | –
7 | O=C(NCc1cccc(F)c1)c1nc(-c2ccc(F)cc2)[nH]c(=O)c1O | 4.349 | 20 | 3000 | 7 | 49.5 | 7.34
8 | COc1ccc(CNC(=O)c2nc(-c3ccc(F)cc3)[nH]c(=O)c2O)cc1 | 4.134 | 16 | 2000 | 6 | 44 | 7.61
9 | O=C(NCc1ccc(F)cc1)c1nc(-c2ccccc2F)[nH]c(=O)c1O | 2.949 | 16 | 2000 | – | – | –
10 | O=C(NCc1ccc(F)cc1)c1nc(Cc2ccc(F)cc2)[nH]c(=O)c1O | 2.989 | > 20 | 10000 | – | – | –
11 | O=C(NCc1ccc(F)c(F)c1)c1nc(-c2ccc(F)cc2)[nH]c(=O)c1O | 4.39 | 17 | 1000 | 6 | 31 | 5.17
12 | O=C(NCc1cccc(Cl)c1)c1nc(-c2ccc(F)cc2)[nH]c(=O)c1O | 5.251 | 20 | 1400 | 18 | 35 | 1.91
13 | O=C(NCc1ccc(Br)cc1)c1nc(-c2ccc(F)cc2)[nH]c(=O)c1O | 5.373 | 11 | 500 | 4 | 47.5 | 11
14 | O=C(NCc1ccc(F)c(Cl)c1)c1nc(-c2ccc(F)cc2)[nH]c(=O)c1O | 3.56 | 6 | 4000 | 35 | 45.5 | 1.3
15 | O=C(NCc1ccccc1F)c1nc(-c2ccc(F)cc2)[nH]c(=O)c1O | 2.395 | 20 | 7000 | 4 | 28.5 | 7.81
16 | O=C(NCc1ccc(F)cc1)c1nc(-c2ccc(F)cc2)[nH]c(=O)c1O | 4.075 | 12 | 600 | 26 | 44 | 1.72
17 | O=C(NCc1ccc(O)cc1)c1nc(-c2ccc(F)cc2)[nH]c(=O)c1O | 2.846 | > 20 | 6000 | 7 | 49 | 6.71
18 | O=C(NCc1cc(F)c(F)c(F)c1)c1nc(-c2ccc(F)cc2)[nH]c(=O)c1O | 3.549 | 14 | 8000 | 7 | 34.5 | 4.64
19 | O=C(NCCc1ccc(F)cc1)c1nc(-c2ccc(F)cc2)[nH]c(=O)c1O | 4.748 | 17 | 4000 | – | 30 | > 30
20 | O=C(NCc1ccc(F)cc1)c1nc(-c2ccc(Br)cc2)[nH]c(=O)c1O | 2.385 | 3 | 1000 | – | – | –
21 | O=C(NCc1ccccc1)c1nc(-c2ccccc2)nc(O)c1O | 2.288 | > 20 | 8000 | 9 | 50.7 | 5.65
